In ChEMBL document CHEMBL1152495, “Synthesis and antimicrobial studies of novel methylene bridged benzisoxazolyl imidazo[2,1-b][1,3,4]thiadiazole derivatives” (2009):
Values after ≈ are worked out from the molar mass of the structure shown.

Columns and labels:
Assay type in all cases: functional
Staphylococcus aureus [1] = test: Antibacterial activity against Staphylococcus aureus ATCC 25923 after 24 hrs by agar well diffusion method; conditions: ATCC 25923, 24 h
Procedure, shortened: (§1)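 Agar well diffusion on Mueller Hinton agar (20 mL per dish), seeded homogeneously with liquid bacterial culture by spread plating. Samples loaded directly into wells, dimethylformamide as solvent control, ampicillin as reference drug. Plates incubated at 37 °C for 24 h. All determinations done in triplicate.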

Aspergillus fumigatus [2] = test: Antifungal activity against Aspergillus fumigatus after 72 hrs by agar well diffusion method
Procedure, shortened: (§2)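 Fungi grown on Potato Dextrose Agar (20 mL per dish), seeded homogeneously with liquid culture by spread plating. Samples loaded directly into agar wells, with dimethylformamide as solvent control and clotrimazole as reference drug. Plates incubated at 25 °C for 72 h, triplicate determinations.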

Escherichia coli [3] = test: Antibacterial activity against Escherichia coli ATCC 35218 after 24 hrs by agar well diffusion method; conditions: ATCC 35218, 24 h; procedure, shortened: as §1
Escherichia coli [4] = test: Antibacterial activity against Escherichia coli ATCC 35218 at 100 ug/ml after 24 hrs by agar well diffusion method; conditions: ATCC 35218, 24 h, read-out: IZ; procedure, shortened: as §1
Candida albicans [5] = test: Antifungal activity against Candida albicans at 100 ug/ml after 72 hrs by agar well diffusion method; conditions: read-out: IZ; procedure, shortened: as §2
Aspergillus fumigatus [6] = test: Antifungal activity against Aspergillus fumigatus at 100 ug/ml after 72 hrs by agar well diffusion method; conditions: read-out: IZ; procedure, shortened: as §2
Bacillus subtilis [7] = test: Antibacterial activity against Bacillus subtilis ATCC 6633 after 24 hrs by agar well diffusion method; conditions: ATCC 6633, 24 h; procedure, shortened: as §1
Bacillus subtilis [8] = test: Antibacterial activity against Bacillus subtilis ATCC 6633 at 100 ug/ml after 24 hrs by agar well diffusion method; conditions: ATCC 6633, 24 h, read-out: IZ; procedure, shortened: as §1
Pseudomonas aeruginosa [9] = test: Antibacterial activity against Pseudomonas aeruginosa ATCC 10145 after 24 hrs by agar well diffusion method; conditions: ATCC 10145, 24 h; procedure, shortened: as §1
Staphylococcus aureus [10] = test: Antibacterial activity against Staphylococcus aureus ATCC 25923 at 100 ug/ml after 24 hrs by agar well diffusion method; conditions: ATCC 25923, 24 h, read-out: IZ; procedure, shortened: as §1
Candida albicans [11] = test: Antifungal activity against Candida albicans after 72 hrs by agar well diffusion method; procedure, shortened: as §2
Pseudomonas aeruginosa [12] = test: Antibacterial activity against Pseudomonas aeruginosa ATCC 10145 at 100 ug/ml after 24 hrs by agar well diffusion method; conditions: ATCC 10145, 24 h, read-out: IZ; procedure, shortened: as §1

| SMILES | MIC (Staphylococcus aureus [1]) [µg/mL] | MIC (Aspergillus fumigatus [2]) [µg/mL] | MIC (Escherichia coli [3]) [µg/mL] | MIC (Bacillus subtilis [7]) [µg/mL] | MIC (Pseudomonas aeruginosa [9]) [µg/mL] | MIC (Candida albicans [11]) [µg/mL] | zone of inhibition at 100 µg/mL (Escherichia coli [4]) [mm] | zone of inhibition at 100 µg/mL (Candida albicans [5]) [mm] | zone of inhibition at 100 µg/mL (Aspergillus fumigatus [6]) [mm] | zone of inhibition at 100 µg/mL (Bacillus subtilis [8]) [mm] | zone of inhibition at 100 µg/mL (Staphylococcus aureus [10]) [mm] | zone of inhibition at 100 µg/mL (Pseudomonas aeruginosa [12]) [mm] |
| --- | --- | --- | --- | --- | --- | --- | --- | --- | --- | --- | --- | --- |
| O=c1oc2ccccc2cc1-c1nc2sc(Cc3noc4ccccc34)nn2c1Br | 2 (≈ 4.17 µM) | 2.5 (≈ 5.22 µM) | 2.5 (≈ 5.22 µM) | 3 (≈ 6.26 µM) | 2.5 (≈ 5.22 µM) | 3 (≈ 6.26 µM) | 13 | 14 | 17 | 10 | 15 | 14 |
| Brc1ccc(-c2nc3sc(Cc4noc5ccccc45)nn3c2Br)cc1 | 2 (≈ 4.08 µM) | 2.5 (≈ 5.1 µM) | 2 (≈ 4.08 µM) | 2.5 (≈ 5.1 µM) | 2 (≈ 4.08 µM) | 2.5 (≈ 5.1 µM) | 14 | 16 | 16 | 12 | 13 | 16 |
| COc1ccc(-c2cn3nc(Cc4noc5ccccc45)sc3n2)cc1 | 3.5 (≈ 9.66 µM) | 2 (≈ 5.52 µM) | 3 (≈ 8.28 µM) | 2.5 (≈ 6.9 µM) | 3 (≈ 8.28 µM) | 3 (≈ 8.28 µM) | 12 | 15 | 19 | 14 | 10 | 11 |
| O=[N+]([O-])c1ccc(-c2nc3sc(Cc4noc5ccccc45)nn3c2Br)cc1 | 2 (≈ 4.38 µM) | 4.5 (≈ 9.86 µM) | 3.5 (≈ 7.67 µM) | 2.5 (≈ 5.48 µM) | 3 (≈ 6.57 µM) | 4 (≈ 8.77 µM) | 10 | 9 | 8 | 12 | 11 | 11 |
| Clc1ccc(-c2cn3nc(Cc4noc5ccccc45)sc3n2)cc1 | 2 (≈ 5.45 µM) | 1.5 (≈ 4.09 µM) | 1.5 (≈ 4.09 µM) | 0.5 (≈ 1.36 µM) | 3 (≈ 8.18 µM) | 3.5 (≈ 9.54 µM) | 18 | 11 | 16 | 17 | 12 | 12 |
| O=Nc1c(-c2ccc(Cl)cc2)nc2sc(Cc3noc4ccccc34)nn12 | 2 (≈ 5.05 µM) | 2.5 (≈ 6.32 µM) | 3 (≈ 7.58 µM) | 1.5 (≈ 3.79 µM) | 2.5 (≈ 6.32 µM) | 3 (≈ 7.58 µM) | 13 | 15 | 17 | 14 | 10 | 15 |
| COc1ccc(-c2nc3sc(Cc4noc5ccccc45)nn3c2Br)cc1 | 1.5 (≈ 3.4 µM) | 2.5 (≈ 5.66 µM) | 2 (≈ 4.53 µM) | 0.5 (≈ 1.13 µM) | 2 (≈ 4.53 µM) | 4 (≈ 9.06 µM) | 16 | 10 | 15 | 18 | 11 | 17 |
| Nc1nnc(Cc2noc3ccccc23)s1 | 1.5 (≈ 6.46 µM) | 3.5 (≈ 15.1 µM) | 3.5 (≈ 15.1 µM) | 1 (≈ 4.31 µM) | 2.5 (≈ 10.8 µM) | 3 (≈ 12.9 µM) | 10 | 14 | 11 | 15 | 15 | 14 |
| Brc1ccc(-c2cn3nc(Cc4noc5ccccc45)sc3n2)cc1 | 2.5 (≈ 6.08 µM) | 3.5 (≈ 8.51 µM) | 1 (≈ 2.43 µM) | 0.5 (≈ 1.22 µM) | 2.5 (≈ 6.08 µM) | 2 (≈ 4.86 µM) | 20 | 22 | 13 | 18 | 15 | 14 |
| O=c1oc2ccccc2cc1-c1cn2nc(Cc3noc4ccccc34)sc2n1 | 3 (≈ 7.49 µM) | 3.5 (≈ 8.74 µM) | 3.5 (≈ 8.74 µM) | 1 (≈ 2.5 µM) | 3 (≈ 7.49 µM) | 2.5 (≈ 6.24 µM) | 10 | 20 | 13 | 15 | 13 | 10 |
| CC1(C)S[C@@H]2[C@H](NC(=O)[C@H](N)c3ccccc3)C(=O)N2[C@H]1C(=O)O [AMPICILLIN] | 1 (≈ 2.86 µM) |  |  | 0.5 (≈ 1.43 µM) | 2 (≈ 5.72 µM) |  | 16 |  |  | 18 | 19 | 17 |
| Clc1ccccc1C(c1ccccc1)(c1ccccc1)n1ccnc1 [CLOTRIMAZOLE] |  | 2 (≈ 5.8 µM) |  |  |  | 2 (≈ 5.8 µM) |  | 22 | 20 |  |  |  |

Now from value to compound, other results behind:

| MIC (Staphylococcus aureus [1]) [µg/mL] | MIC (Aspergillus fumigatus [2]) [µg/mL] | MIC (Escherichia coli [3]) [µg/mL] | MIC (Bacillus subtilis [7]) [µg/mL] | MIC (Pseudomonas aeruginosa [9]) [µg/mL] | MIC (Candida albicans [11]) [µg/mL] | SMILES | zone of inhibition at 100 µg/mL (Escherichia coli [4]) [mm] | zone of inhibition at 100 µg/mL (Candida albicans [5]) [mm] | zone of inhibition at 100 µg/mL (Aspergillus fumigatus [6]) [mm] | zone of inhibition at 100 µg/mL (Bacillus subtilis [8]) [mm] | zone of inhibition at 100 µg/mL (Staphylococcus aureus [10]) [mm] | zone of inhibition at 100 µg/mL (Pseudomonas aeruginosa [12]) [mm] |
| --- | --- | --- | --- | --- | --- | --- | --- | --- | --- | --- | --- | --- |
| 1.5 (≈ 3.97 µM) | 4 (≈ 10.6 µM) | 3 (≈ 7.95 µM) | 2.5 (≈ 6.62 µM) | 3.5 (≈ 9.27 µM) | 3.5 (≈ 9.27 µM) | O=[N+]([O-])c1ccc(-c2cn3nc(Cc4noc5ccccc45)sc3n2)cc1 | 13 | 10 | 11 | 11 | 14 | 8 |
| 1.5 (≈ 3.69 µM) | 4 (≈ 9.84 µM) | 3.5 (≈ 8.61 µM) | 1.5 (≈ 3.69 µM) | 3 (≈ 7.38 µM) | 2.5 (≈ 6.15 µM) | O=Nc1c(-c2ccc([N+](=O)[O-])cc2)nc2sc(Cc3noc4ccccc34)nn12 | 9 | 17 | 11 | 14 | 12 | 11 |
| 1.5 (≈ 3.37 µM) | 4 (≈ 8.97 µM) | 2 (≈ 4.49 µM) | 0.5 (≈ 1.12 µM) | 2.5 (≈ 5.61 µM) | 3 (≈ 6.73 µM) | Clc1ccc(-c2nc3sc(Cc4noc5ccccc45)nn3c2Br)cc1 | 15 | 15 | 10 | 18 | 17 | 12 |
| 1 (≈ 2.77 µM) | 2.5 (≈ 6.92 µM) | 3 (≈ 8.3 µM) | 2 (≈ 5.53 µM) | 3 (≈ 8.3 µM) | 3.5 (≈ 9.68 µM) | O=Nc1c(-c2ccccc2)nc2sc(Cc3noc4ccccc34)nn12 | 11 | 13 | 16 | 13 | 18 | 10 |
| 1 (≈ 3.01 µM) | 2 (≈ 6.02 µM) | 3.5 (≈ 10.5 µM) | 2 (≈ 6.02 µM) | 3.5 (≈ 10.5 µM) | 3.5 (≈ 10.5 µM) | c1ccc(-c2cn3nc(Cc4noc5ccccc45)sc3n2)cc1 | 9 | 12 | 19 | 11 | 16 | 9 |
| 1 (≈ 2.43 µM) | 3.5 (≈ 8.51 µM) | 3 (≈ 7.29 µM) | 2.5 (≈ 6.08 µM) | 2 (≈ 4.86 µM) | 3 (≈ 7.29 µM) | Brc1c(-c2ccccc2)nc2sc(Cc3noc4ccccc34)nn12 | 11 | 14 | 12 | 12 | 18 | 16 |
